pIC50: −log10 of the molar value. The source made the active and inactive calls. No cut-off for these calls is given here.
Experiments:
[1] = system: Drosophila; experiment: Enhancement of short-term memory in Drosophila w1118 (isoCJ1) P35*H29.3 model of human Abeta42 transgenic Alzheimer's disease model assessed as increase in performance index at 100 uM fed to flies for 7 days by Pavlovian olfactory learning method; format: functional, organism-based
Summary of the method: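 Male flies: elav-GAL4c155 (P35) × UAS-Aβ42 (H29.3) F1, with 2U*H29.3 as normal controls. Newly hatched flies kept about 120 per vial and reared at 28 °C, 42% RH. Fed 100 μM (from 10 mM stock) in 50 μL daily for 4 h, days 2–8. Controls got matching DMSO. Pavlovian olfactory learning done in the dark at 24 °C, 70% RH. Read-out is performance index; two vials per PI.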

[2] = target: T1, Amyloid-beta precursor protein (Homo sapiens, UniProt P05067); experiment: Inhibition of amyloid beta (1 to 42) (unknown origin) aggregation incubated at 37 degC for 16 hrs by thioflavin T fluorescence assay
Summary of the method: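 Aβ42 at 40 μM (in DMSO/PBS pH 6.6), mixed 2:1:1 with sample and 80 μM ThT stock, shaken 15 min, then held at 37 °C for 16 h. Read by ThT fluorescence. IC50 measured only for samples with ≥60% inhibition: six concentrations, three independent experiments, mean % inhibition fitted to a four-parameter variable-slope log(inhibitor)–response curve.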

[3] = target: T1, Amyloid-beta precursor protein; experiment: Inhibition of amyloid beta (1 to 42) (unknown origin) aggregation at 100 uM incubated at 37 degC for 16 hrs by thioflavin T fluorescence assay
Summary of the method: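 Aβ42 prepared at 40 μM in DMSO plus PBS (0.01 M, pH 6.6), mixed 2:1:1 with sample and 80 μM ThT stock. Shaken 15 min, incubated at 37 °C for 16 h, then ThT fluorescence read. Inhibition = (F0−Fi)/F0×100 against no-sample wells. Three independent experiments.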

T1 sequence (P05067 whole entry): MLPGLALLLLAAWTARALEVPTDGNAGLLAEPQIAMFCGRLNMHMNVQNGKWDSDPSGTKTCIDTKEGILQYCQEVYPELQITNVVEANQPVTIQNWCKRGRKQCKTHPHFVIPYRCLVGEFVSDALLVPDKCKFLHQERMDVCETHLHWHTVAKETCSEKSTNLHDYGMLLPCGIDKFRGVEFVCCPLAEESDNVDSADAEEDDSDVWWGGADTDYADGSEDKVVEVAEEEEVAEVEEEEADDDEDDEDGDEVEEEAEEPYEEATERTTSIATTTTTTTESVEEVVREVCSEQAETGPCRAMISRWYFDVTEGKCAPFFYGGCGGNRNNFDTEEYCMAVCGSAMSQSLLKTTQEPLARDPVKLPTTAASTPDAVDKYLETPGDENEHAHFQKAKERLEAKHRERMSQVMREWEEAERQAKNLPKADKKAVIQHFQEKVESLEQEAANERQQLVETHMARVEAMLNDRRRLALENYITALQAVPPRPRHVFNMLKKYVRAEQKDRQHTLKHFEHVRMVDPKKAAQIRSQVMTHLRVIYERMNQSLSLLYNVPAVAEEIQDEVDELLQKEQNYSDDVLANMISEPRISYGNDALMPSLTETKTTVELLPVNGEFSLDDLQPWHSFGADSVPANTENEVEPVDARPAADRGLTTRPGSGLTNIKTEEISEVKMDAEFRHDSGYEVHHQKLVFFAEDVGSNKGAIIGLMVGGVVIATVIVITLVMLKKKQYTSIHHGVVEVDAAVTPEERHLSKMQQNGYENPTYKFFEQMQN

SMILES	Activity [1]	pIC50 [2]	inhibition [3] [%]
C[C@@]12c3ccc4c(c3C(=O)c3occ(c31)[C@@H](O)C[C@@H]2O)CCC4=O	Active	5.00	99
C[C@@]12c3ccc4c(c3C(=O)c3occ(c31)C(=O)C[C@H]2O)CCC4=O [DEMETHOXYVIRIDIN]	–	4.87	–
O=C(O[C@@H]1Cc2c(O)cc(O)cc2O[C@@H]1c1cc(O)c(O)c(O)c1)c1cc(O)c(O)c(O)c1 [EPIGALOCATECHIN GALLATE]	–	6.30	95.1
C[C@]12CCC(=O)c3coc(c31)C(=O)C1=C2[C@@H](O)C[C@]2(C)C(=O)CC[C@@H]12	Active	5.92	98.8
C[C@]1(O)c2ccc3c(c2C(=O)c2occ([C@@H](O)CCO)c21)CCC3=O	Active	4.02	63.5
C[C@@]12C(=O)CC[C@H]1C1=C(C[C@H]2O)[C@@]2(C)CC[C@H](O)c3coc(c32)C1=O	Active	4.36	70.4
C[C@@]1(O)c2ccc3c(c2C(=O)c2occ([C@@H](O)CCO)c21)CCC3=O	Active	4.14	80.5
C[C@]1(O)c2ccc3c(c2C(=O)c2occ(CCO)c21)CCC3=O	Active	4.46	62.8
C[C@]12CC[C@H](O)c3coc(c31)C(=O)C1=C2[C@@H](O)C[C@]2(C)C(=O)CC[C@@H]12	Active	–	54.6
C[C@]1(O)c2ccc3c(c2C(=O)c2occ(CCCO)c21)CCC3=O	Active	4.55	89.5

Reference: ChEMBL document CHEMBL3580580, “Nodulisporiviridins A-H, Bioactive Viridins from Nodulisporium sp” (J Nat Prod, 2015)
